pEC50: −log10 of the molar value. Activity calls are given as the source filed them.
What was measured:
[1] = target: Free fatty acid receptor 1 (Homo sapiens, UniProt O14842); test: Agonist activity at human GPR40 expressed in CHO cells after 24 hrs by NFAT-luciferase reporter gene assay; format: functional, cell-based
[2] = target: T1, Peroxisome proliferator-activated receptor gamma (Homo sapiens) (UniProt P37231); test: Transactivation of human PPARgamma expressed in CHO cells at 10 uM after 24 hrs by luciferase reporter gene assay relative to rosiglitazone; format: cell-based
T1 sequence (whole entry): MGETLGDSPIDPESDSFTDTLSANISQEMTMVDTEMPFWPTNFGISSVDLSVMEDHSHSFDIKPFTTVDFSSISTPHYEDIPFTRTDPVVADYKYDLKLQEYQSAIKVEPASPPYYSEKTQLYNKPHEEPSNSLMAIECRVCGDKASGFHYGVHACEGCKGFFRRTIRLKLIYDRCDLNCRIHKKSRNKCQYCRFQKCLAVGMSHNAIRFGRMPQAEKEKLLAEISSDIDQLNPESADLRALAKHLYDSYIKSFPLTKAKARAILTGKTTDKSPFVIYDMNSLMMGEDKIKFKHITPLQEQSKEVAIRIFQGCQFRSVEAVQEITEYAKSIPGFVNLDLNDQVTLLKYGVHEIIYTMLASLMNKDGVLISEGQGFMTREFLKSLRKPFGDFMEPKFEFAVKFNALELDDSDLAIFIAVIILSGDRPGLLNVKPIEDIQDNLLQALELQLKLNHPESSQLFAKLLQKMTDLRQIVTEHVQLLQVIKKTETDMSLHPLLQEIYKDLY
Outline: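 Luciferase reporter transactivation assay for PPARγ; compounds tested at 10 μM; activity expressed as percent of 1 μM rosiglitazone; no activity defined as >25 μM.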

[3] = Intrinsic clearance in human liver microsomes at 1 uM after 30 mins in presence of NADPH by UPLC-MS analysis; format: ADME, microsome; details: 0.5 h
Outline: (§1)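 Liver microsomal stability; intrinsic clearance reported in μL/min/mg.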

[4] = Intrinsic clearance in CD-1 mouse liver microsomes at 1 uM after 30 mins in presence of NADPH by UPLC-MS analysis; format: ADME, microsome; details: 0.5 h; outline: as §1
[5] = target: Free fatty acid receptor 1 (Mus musculus) (UniProt Q76JU9); test: Agonist activity at GPR40 in mouse MIN6 cells assessed as increase in 17 mM glucose-stimulated insulin secretion at 1 and 10 uM after 2 hrs by ELISA relative to glucose; format: functional, cell-based
Free fatty acid receptor 1 (Mus musculus), sequence (Q76JU9 whole entry): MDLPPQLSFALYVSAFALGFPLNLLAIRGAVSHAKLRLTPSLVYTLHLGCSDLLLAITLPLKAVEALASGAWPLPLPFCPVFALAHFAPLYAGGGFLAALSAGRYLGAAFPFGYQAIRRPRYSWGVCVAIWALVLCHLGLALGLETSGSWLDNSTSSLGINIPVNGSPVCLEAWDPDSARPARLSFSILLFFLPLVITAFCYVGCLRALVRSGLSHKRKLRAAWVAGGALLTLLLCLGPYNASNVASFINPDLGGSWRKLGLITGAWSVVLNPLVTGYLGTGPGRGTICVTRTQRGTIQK
Outline: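 GSIS in MIN6 insulinoma cells stimulated with 17 mM glucose; insulin secretion compared with 17 mM glucose alone by Student's test (*p ≤ 0.05, **p ≤ 0.025, ***p ≤ 0.01).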

[6] = target: T2, Peroxisome proliferator-activated receptor gamma (Homo sapiens, UniProt P37231); test: Transactivation of human PPARgamma expressed in CHO cells after 24 hrs by luciferase reporter gene assay; format: cell-based
T2 sequence (P37231 whole entry): T1 sequence (whole entry)

Free fatty acid receptor 1, sequence (O14842 whole entry): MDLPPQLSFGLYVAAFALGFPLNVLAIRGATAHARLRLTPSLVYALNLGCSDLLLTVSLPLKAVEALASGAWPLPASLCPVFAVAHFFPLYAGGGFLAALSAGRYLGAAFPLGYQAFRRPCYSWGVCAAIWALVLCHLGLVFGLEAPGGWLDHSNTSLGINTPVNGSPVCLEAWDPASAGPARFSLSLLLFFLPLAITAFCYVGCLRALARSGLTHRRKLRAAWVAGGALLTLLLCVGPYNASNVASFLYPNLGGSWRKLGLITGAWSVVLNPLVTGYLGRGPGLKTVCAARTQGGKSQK

Row | SMILES | pEC50 [1] | Activity [2] [%] | other results
1 | O=C(O)CCc1ccc2[nH]c(-c3ccc(Cl)cc3)cc2c1 | 6.11 | 1 | –
2 | O=C(O)CCc1ccc2[nH]c(-c3ccccc3Cl)cc2c1 | 7.23 to 7.26 | 1 | CLH [3]: 9.2 µL/min; CLH [4]: 14.3 µL/min; fold change (FC) [5]: 1.4
3 | O=C(O)CCc1ccc2[nH]c(-c3cccc(Br)c3)cc2c1 | 5.74 | 56 | pEC50 [6]: 3.63
4 | Cc1ccc(-c2cc3cc(CCC(=O)O)ccc3[nH]2)cc1 | < 4.60 | 4 | –
5 | Cc1ncccc1-c1cc2cc(CCC(=O)O)ccc2[nH]1 | < 4.60 | 64 | pEC50 [6]: 4.24
6 | CCc1ccccc1-c1cc2cc(CCC(=O)O)ccc2[nH]1 | 5.74 | 7 | –
7 | Cn1c(-c2ccccc2Br)cc2cc(CCC(=O)O)ccc21 | < 5.00 | – | –
8 | Cc1ccccc1-c1cc2cc(CCC(=O)O)ccc2[nH]1 | 6.35 | 4 | –
9 | COc1ccccc1-c1cc2cc(CCC(=O)O)ccc2[nH]1 | < 4.60 | 0 | –
10 | Cn1c(-c2cccc(Cl)c2)cc2cc(CCC(=O)O)ccc21 | < 5.00 | – | –
11 | Cc1cc(OCCCS(C)(=O)=O)cc(C)c1-c1cccc(COc2ccc3c(c2)OC[C@H]3CC(=O)O)c1 | – | – | fold change (FC) [5]: 1.7
12 | CC(C)c1ccccc1-c1cc2cc(CCC(=O)O)ccc2[nH]1 | < 4.60 | 2 | –
13 | O=C(O)CCc1ccc(NCc2cccc(Oc3ccccc3)c2)cc1 [GW9508] | 7.30 | – | –
14 | O=C(O)CCc1ccc2[nH]c(-c3ccccc3Br)cc2c1 | 8.03 | 4 | CLH [3]: 7.1 µL/min; CLH [4]: 10.4 µL/min; fold change (FC) [5]: 1.6
15 | O=C(O)CCc1ccc2[nH]c(-c3ccccc3C(F)(F)F)cc2c1 | 5.88 | 8 | –
16 | Cn1c(-c2ccc(Cl)cc2)cc2cc(CCC(=O)O)ccc21 | < 5.00 | – | –
17 | O=C(O)CCc1ccc2[nH]c(-c3ccccc3)cc2c1 | < 4.60 | 14 | Activity [5]: inactive
18 | Cc1cccc(-c2cc3cc(CCC(=O)O)ccc3[nH]2)c1 | < 4.60 | 8 | –
19 | COc1cccc(-c2cc3cc(CCC(=O)O)ccc3[nH]2)c1 | < 4.60 | 5 | –
20 | O=C(O)CCc1ccc2[nH]c(-c3ccccc3F)cc2c1 | 5.92 | 3 | –
21 | O=C(O)CCc1ccc2[nH]c(-c3cccc(Cl)c3)cc2c1 | 7.42 | 101 | pEC50 [6]: 5.62; CLH [3]: 4.3 µL/min; CLH [4]: 11.3 µL/min; fold change (FC) [5]: 1.7
22 | O=C(O)CCc1ccc2[nH]c(-c3ccccc3OC(F)(F)F)cc2c1 | 5.99 | 2 | –
23 | COc1ccc(-c2cc3cc(CCC(=O)O)ccc3[nH]2)cc1 | < 4.60 | 5 | –

From ChEMBL document CHEMBL4138261, “SAR Studies of Indole-5-propanoic Acid Derivatives To Develop Novel GPR40 Agonists” (ACS Med Chem Lett, 2017)
